Results gathered from unrelated publications.
EGFR L861Q: Epidermal growth factor receptor (EGFR, Homo sapiens, UniProt P00533, L861Q)
EGFR T790M: Epidermal growth factor receptor (EGFR, Homo sapiens, UniProt P00533, T790M)
EGFR L858R: Epidermal growth factor receptor (EGFR, Homo sapiens, UniProt P00533, L858R)
EGFR del746-750: Epidermal growth factor receptor (EGFR, Homo sapiens, UniProt P00533, del746-750)
EGFR del747-752/P753S: Epidermal growth factor receptor (EGFR, Homo sapiens, UniProt P00533, del747-752/P753S)

| SMILES | target | assay | conditions | measurement | value |
| --- | --- | --- | --- | --- | --- |
| Nc1ncnc2occ(-c3ccc(NC(=O)Nc4cc(C(F)(F)F)ccc4F)cc3)c12 | Epidermal growth factor receptor (EGFR, Homo sapiens, UniProt P00533, del747-750/T751S) | cell-free assay | 20 µM | remaining signal | 27% |
| Cc1ccc(NC(=O)c2ccc(C)c(C(F)(F)F)c2)cc1C#Cc1nn(C2CCC(O)CC2)c2ncnc(N)c12 (stereo not shown) | EGFR L861Q | cell-free assay | 10 µM | remaining signal | 0% |
| COc1ccnn2ncc(-c3ccnc(N(C)C)n3)c12 | EGFR T790M | binding | 1 µM | remaining binding | 100% |
| CSc1cccnc1N1CCN(Cc2nc3ccccc3[nH]2)CC1 | EGFR L858R | cell-free assay, competition with immobilised ligand | 1 µM | remaining binding | 100% |
| Cc1cc(NC(=O)c2cccc3cc(-c4cccc5[nH]nc(N)c45)ccc23)ccc1F | Epidermal growth factor receptor (EGFR, Homo sapiens, UniProt P00533, L858R/T790M) | enzyme activity, inhibitor | 0.1 µM | activity vs control | 103% |
| N[C@H]1CCN(c2nccc(-c3cnn4ncccc34)n2)C1 | Epidermal growth factor receptor (EGFR, Homo sapiens, UniProt P00533, del752-759) | binding | 1 µM | remaining binding | 88% |
| Cc1ccc(C(=O)Nc2ccc(CN3CCN(C)CC3)c(C(F)(F)F)c2)cc1C#Cc1cnc2cccnn12 | EGFR del746-750 | cell-free assay | 23.5 nM | remaining signal | 64% |
| COc1cc(-c2cc(-c3ccc(N4CCNCC4)cc3)cnc2N)cc(OC)c1OC | EGFR L861Q | enzyme activity, inhibitor | 0.1 µM | inhibition | 6% |
| CN(C)c1nccc(-c2cnc3ncccn23)n1 | EGFR del746-750 | binding | 1 µM | remaining binding | 60% |
| CCCCN(CCCC)C(=O)CN1C[C@@H](c2cc(OC)c3c(c2)OCO3)[C@H](C(=O)O)[C@H]1CC(C)(C)CCC | EGFR del747-752/P753S | cell-free assay, competition with immobilised ligand | 1 µM | remaining binding | 75.9% |
| Cc1cnc(NC2CCOCC2)nc1-n1cnc(C(=O)NC(CN)c2cc(F)cc(Cl)c2)c1 (stereo not shown) | Epidermal growth factor receptor (EGFR, Homo sapiens, UniProt P00533) | enzyme activity, inhibitor, radiometric | 1 µM | remaining activity | 108% |
| CNC(=O)Nc1ccc2c(c1)[C@@]1(CC2)OC(=O)N(CC(=O)N(Cc2ccc(F)cc2)[C@@H](C)C(F)(F)F)C1=O | EGFR del747-752/P753S | cell-free assay, competition with immobilised ligand | 1 µM | remaining binding | 85% |
| CC/C(=N\NC(=O)NCc1cccc(O)c1)c1ccc(O)c(C)c1O | EGFR T790M | enzyme activity, inhibitor | 0.1 µM | inhibition | 1.5% |
| C[C@H]1CCN(c2nccc(-c3cnn4ncccc34)n2)C1 | EGFR T790M | binding | 1 µM | remaining binding | 76% |
| COc1cc(-c2cn(C3CCc4ccccc4N(CC(F)(F)F)C3=O)nn2)ccc1-n1ccc(C)n1 (stereo not shown) | EGFR del746-750 | cell-free assay, competition with immobilised ligand | 1 µM | remaining binding | 100% |
| CN(CCCC(F)(F)F)c1nccc(-c2cnn3ncccc23)n1 | EGFR L861Q | binding | 1 µM | remaining binding | 73% |
| CN(C)c1ncnc(-c2ccc3nc(Nc4cc(CN5CCN(C(=O)CC(F)(F)F)CC5)ccn4)[nH]c3c2)c1Cl | EGFR L858R | cell-free assay, competition with immobilised ligand | 1 µM | remaining binding | 100% |
| F[C@@H]1CCN(c2nccc(-c3cnn4ncccc34)n2)C1 | Epidermal growth factor receptor (EGFR, Homo sapiens, UniProt P00533, G719C) | binding | 1 µM | remaining binding | 100% |
| COc1cc(-c2cn(C3CCc4c(F)cccc4N(CC(F)(F)F)C3=O)nn2)ccc1-n1cnc(C)c1 (stereo not shown) | Epidermal growth factor receptor (EGFR, Homo sapiens, UniProt P00533, A750P/del747-749) | cell-free assay, competition with immobilised ligand | 1 µM | remaining binding | 100% |
